1 compound from ChEMBL document CHEMBL4311941, “Development of Multifunctional Histone Deacetylase 6 Degraders with Potent Antimyeloma Activity” (J Med Chem, 2019) can be followed below.

What is called DC50 is the midpoint of the concentration-degradation curve. As a reminder, the IC50 is the concentration that inhibits the measured activity by half. Usually EC50 stands for the concentration that produces a half-maximal response.

Active and inactive are the calls of the source. The rule behind the calls is not given here.

Assay [1] addresses T1, Protein cereblon/Protein deacetylase HDAC6 (Homo sapiens, UniProt Q9UBN7+Q96SW2). Kind of assay: Protac activity at CRBN/HDAC6 in human MM1S cells assessed as HDAC6 degradation measured after 6 hrs by ELISA. The assay is classed as cell-based. The method, boiled down: (§1)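 In-cell ELISA: MM1S cells (5 × 10^4 per well) seeded overnight, treated 6 h (dosed as 5× medium; 0.1 nM–1 μM or 10/100 nM). Fixed in 8% formaldehyde/TBS, permeabilized with 0.1% Triton X, peroxidase quenched with 1% H2O2, blocked in 5% BSA. Anti-HDAC6 rabbit mAb (1:1000, 2 h) then HRP secondary; TMB read as OD450 − OD570. Background wells lacked primary antibody. Signal normalized to Janus Green and to DMSO wells, n = 3. DC50/Dmax from three-parameter fit.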

For assay [2], the target named is T1, Protein cereblon/Protein deacetylase HDAC6. Briefly: Protac activity at CRBN/HDAC6 in human MM1S cells assessed as HDAC6 degradation measured after 6 hrs by ELISA relative to control. The assay is classed as cell-based. The method, boiled down:
as §1
Target sequence in this assay (Q96SW2 whole entry, looked up): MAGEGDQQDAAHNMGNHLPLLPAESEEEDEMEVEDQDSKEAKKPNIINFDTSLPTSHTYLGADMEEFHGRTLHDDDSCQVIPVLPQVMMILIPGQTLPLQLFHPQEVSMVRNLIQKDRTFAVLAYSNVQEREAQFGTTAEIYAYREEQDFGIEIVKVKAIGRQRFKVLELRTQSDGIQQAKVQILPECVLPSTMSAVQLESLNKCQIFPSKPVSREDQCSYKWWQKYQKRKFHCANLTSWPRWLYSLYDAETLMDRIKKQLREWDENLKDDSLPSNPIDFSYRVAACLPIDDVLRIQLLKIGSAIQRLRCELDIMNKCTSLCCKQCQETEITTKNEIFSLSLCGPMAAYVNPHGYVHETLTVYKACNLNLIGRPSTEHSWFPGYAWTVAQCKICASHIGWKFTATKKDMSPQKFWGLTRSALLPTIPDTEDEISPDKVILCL
Target sequence in this assay (Q9UBN7 whole entry, looked up): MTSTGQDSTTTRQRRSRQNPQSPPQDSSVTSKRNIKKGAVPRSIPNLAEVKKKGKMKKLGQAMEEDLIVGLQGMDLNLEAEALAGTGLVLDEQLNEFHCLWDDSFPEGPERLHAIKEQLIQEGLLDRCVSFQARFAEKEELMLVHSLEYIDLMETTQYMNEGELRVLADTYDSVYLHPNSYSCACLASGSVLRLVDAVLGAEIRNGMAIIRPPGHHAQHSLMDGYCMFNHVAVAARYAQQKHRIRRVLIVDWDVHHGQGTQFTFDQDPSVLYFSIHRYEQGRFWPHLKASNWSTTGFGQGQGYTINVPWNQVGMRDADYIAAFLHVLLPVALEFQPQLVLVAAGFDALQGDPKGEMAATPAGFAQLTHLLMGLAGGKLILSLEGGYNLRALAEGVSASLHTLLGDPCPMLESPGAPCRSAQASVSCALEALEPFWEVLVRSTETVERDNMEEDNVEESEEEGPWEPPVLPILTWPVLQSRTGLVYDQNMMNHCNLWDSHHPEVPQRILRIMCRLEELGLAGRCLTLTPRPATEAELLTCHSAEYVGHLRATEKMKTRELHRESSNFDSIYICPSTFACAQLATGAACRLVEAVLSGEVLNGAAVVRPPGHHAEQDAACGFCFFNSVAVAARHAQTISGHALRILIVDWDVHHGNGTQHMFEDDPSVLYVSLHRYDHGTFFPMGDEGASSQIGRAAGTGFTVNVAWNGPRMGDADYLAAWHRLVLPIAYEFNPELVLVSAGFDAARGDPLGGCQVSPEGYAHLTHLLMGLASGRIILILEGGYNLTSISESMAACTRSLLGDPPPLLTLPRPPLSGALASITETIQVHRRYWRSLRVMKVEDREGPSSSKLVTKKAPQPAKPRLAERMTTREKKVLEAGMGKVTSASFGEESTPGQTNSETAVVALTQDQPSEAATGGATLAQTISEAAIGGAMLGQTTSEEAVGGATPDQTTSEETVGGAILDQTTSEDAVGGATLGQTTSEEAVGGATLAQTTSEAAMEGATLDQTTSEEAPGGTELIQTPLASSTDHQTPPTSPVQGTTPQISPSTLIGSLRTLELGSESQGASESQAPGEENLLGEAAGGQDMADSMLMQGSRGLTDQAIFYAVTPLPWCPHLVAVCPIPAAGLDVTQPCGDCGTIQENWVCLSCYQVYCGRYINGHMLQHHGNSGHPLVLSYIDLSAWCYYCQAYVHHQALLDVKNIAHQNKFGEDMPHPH
In general terms: ELISA stands for enzyme-linked immunosorbent assay.

The target in assay [3] is Cereblon/Ikaros (Homo sapiens) (UniProt Q96SW2+Q13422). Kind of assay: Protac activity at CRBN/IKZF1 in human MM1S cells assessed as IKZF1 degradation measured after 6 hrs by Western blot analysis. The assay is classed as cell-based. For orientation: A western blot detects proteins with antibodies after separation by electrophoresis.
Assay [4] concerns the target Protein cereblon/Histone deacetylase 3 (Homo sapiens) (UniProt O15379+Q96SW2). Briefly: Protac activity at CRBN/HDAC3 in human MM1S cells assessed as HDAC3 degradation measured after 6 hrs by Western blot analysis. The assay is classed as cell-based.
The target in assay [5] is Protein cereblon/Histone deacetylase 4 (Homo sapiens) (UniProt P56524+Q96SW2). Kind of assay: Protac activity at CRBN/HDAC4 in human MM1S cells assessed as HDAC4 degradation measured after 6 hrs by Western blot analysis. The assay is classed as cell-based.
In assay [6] the target is T1, Protein cereblon/Protein deacetylase HDAC6. Briefly: Protac activity at CRBN/HDAC6 in human MM1S cells assessed as induction of alpha tubulin acetylation measured after 6 hrs by Western blot analysis. It is filed as cell-based.
Target sequence in this assay (Q96SW2 whole entry, looked up): as the sequence (Q96SW2 whole entry, looked up) above
Target sequence in this assay (Q9UBN7 whole entry, looked up): as the sequence (Q9UBN7 whole entry, looked up) above
Assay [7] deals with T2, Protein cereblon/Histone deacetylase 1 (Homo sapiens) (UniProt Q13547+Q96SW2). Briefly: Protac activity at CRBN/HDAC1 in human MM1S cells assessed as HDAC1 degradation at 100 nM measured up to 8 hrs by Western blot analysis. The assay is classed as cell-based.
T2 sequence (Q13547 whole entry, looked up): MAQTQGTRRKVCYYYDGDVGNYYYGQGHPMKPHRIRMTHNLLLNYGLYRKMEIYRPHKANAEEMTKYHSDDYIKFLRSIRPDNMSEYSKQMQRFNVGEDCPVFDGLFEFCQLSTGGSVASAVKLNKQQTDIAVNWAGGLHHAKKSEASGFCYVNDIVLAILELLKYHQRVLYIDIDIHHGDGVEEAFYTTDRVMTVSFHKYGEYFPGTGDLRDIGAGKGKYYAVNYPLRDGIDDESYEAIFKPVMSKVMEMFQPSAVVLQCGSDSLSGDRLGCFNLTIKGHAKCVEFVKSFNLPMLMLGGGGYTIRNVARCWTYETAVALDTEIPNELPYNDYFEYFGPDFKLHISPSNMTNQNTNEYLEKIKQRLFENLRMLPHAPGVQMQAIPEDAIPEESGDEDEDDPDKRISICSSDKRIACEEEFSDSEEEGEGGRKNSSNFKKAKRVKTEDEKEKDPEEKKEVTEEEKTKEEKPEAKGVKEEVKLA
T2 sequence (Q96SW2 whole entry, looked up): as the sequence (Q96SW2 whole entry, looked up) above
In assay [8] the target is T1, Protein cereblon/Protein deacetylase HDAC6. Kind of assay: Protac activity at CRBN/HDAC6 in human MM1S cells assessed as HDAC6 degradation at 100 nM incubated for 6 hrs followed by compound washout and measured up to 48 hrs by Western blot analysis. The assay is classed as cell-based. The method, boiled down:
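MM1S cells treated 6 h with 100 nM, washed with PBS to remove compound, then HDAC6 followed by immunoblot for up to 48 h. Lysis in RIPA; SDS-PAGE and PVDF transfer; primary antibody 4 °C overnight, HRP secondary, ECL.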
Target sequence in this assay (Q96SW2 whole entry, looked up): as above
Target sequence in this assay (Q9UBN7 whole entry, looked up): as the sequence (Q9UBN7 whole entry, looked up) above

In assay [9] the target is T3, Protein cereblon/Zinc finger protein Aiolos (Homo sapiens) (UniProt Q96SW2+Q9UKT9). Kind of assay: Protac activity at CRBN/IKZF3 in human MM1S cells assessed as IKZF3 degradation at 100 nM incubated for 6 hrs followed by compound washout and measured after 12 hrs by Western blot analysis. It is filed as cell-based. The method, boiled down:
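MM1S cells treated with 100 nM degrader for 6 h, then washed with PBS to remove compound. IKZF3 followed by immunoblot over up to 48 h after washout: RIPA lysate, SDS-PAGE, PVDF transfer, HRP secondary antibody and ECL imaging.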

The next assay deals with Histone deacetylase 1 (Homo sapiens, UniProt Q13547). Kind of assay: Inhibition of human N-terminal tagged human HDAC1 expressed in HEK293T/17 using Ac-Gly-Ala-[Ac-Lys]-AMC as substrate preincubated for 10 mins followed by substrate addition and measured after 15 mins by fluorescence assay.
The target of a further assay is Histone deacetylase 4 (Homo sapiens, UniProt P56524). Briefly: Inhibition of human N-terminal tagged human HDAC4 expressed in HEK293T/17 using Boc-[TFA-Lys]-AMC as substrate preincubated for 10 mins followed by substrate addition and measured after 60 mins by fluorescence assay.
Sequence of Histone deacetylase 4 (P56524 whole entry): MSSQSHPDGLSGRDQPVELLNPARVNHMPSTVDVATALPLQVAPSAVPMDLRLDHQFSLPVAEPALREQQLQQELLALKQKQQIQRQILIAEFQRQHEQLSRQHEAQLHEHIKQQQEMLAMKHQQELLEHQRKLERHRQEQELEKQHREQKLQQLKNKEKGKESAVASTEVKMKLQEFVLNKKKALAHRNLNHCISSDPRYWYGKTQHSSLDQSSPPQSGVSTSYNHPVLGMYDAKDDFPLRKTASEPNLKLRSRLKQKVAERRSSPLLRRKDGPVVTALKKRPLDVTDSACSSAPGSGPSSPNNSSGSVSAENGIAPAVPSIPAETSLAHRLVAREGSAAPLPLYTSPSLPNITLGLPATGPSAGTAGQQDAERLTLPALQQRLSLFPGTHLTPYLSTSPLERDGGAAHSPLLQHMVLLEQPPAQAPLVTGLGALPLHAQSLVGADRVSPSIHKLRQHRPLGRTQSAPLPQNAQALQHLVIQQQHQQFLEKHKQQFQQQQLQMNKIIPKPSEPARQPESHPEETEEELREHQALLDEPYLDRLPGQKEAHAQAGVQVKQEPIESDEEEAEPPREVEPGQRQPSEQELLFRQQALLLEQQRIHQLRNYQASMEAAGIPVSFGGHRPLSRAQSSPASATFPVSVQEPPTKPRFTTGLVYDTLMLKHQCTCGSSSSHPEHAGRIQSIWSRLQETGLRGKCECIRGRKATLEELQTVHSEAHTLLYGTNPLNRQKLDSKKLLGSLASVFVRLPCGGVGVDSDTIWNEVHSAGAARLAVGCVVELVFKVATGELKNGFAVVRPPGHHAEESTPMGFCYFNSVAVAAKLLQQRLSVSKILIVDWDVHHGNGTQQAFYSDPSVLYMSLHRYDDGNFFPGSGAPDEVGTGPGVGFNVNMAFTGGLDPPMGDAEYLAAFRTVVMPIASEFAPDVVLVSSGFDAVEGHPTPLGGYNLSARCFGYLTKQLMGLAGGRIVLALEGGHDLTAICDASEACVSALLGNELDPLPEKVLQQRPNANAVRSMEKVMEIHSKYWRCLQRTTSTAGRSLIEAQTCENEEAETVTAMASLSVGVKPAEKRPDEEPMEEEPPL
Assay [10] deals with T1, Protein cereblon/Protein deacetylase HDAC6. Kind of assay: Protac activity at CRBN/HDAC6 in human MM1S cells assessed as HDAC6 degradation at 100 nM measured after 6 hrs in presence of E3 ligase ligand pomalidomide by Western blot analysis. The assay is classed as cell-based.
Target sequence in this assay (Q96SW2 whole entry, looked up): as the sequence (Q96SW2 whole entry, looked up) above
Target sequence in this assay (Q9UBN7 whole entry, looked up): as the sequence (Q9UBN7 whole entry, looked up) above
Assay [11] has as its target T3, Protein cereblon/Zinc finger protein Aiolos (Homo sapiens). Kind of assay: Protac activity at CRBN/IKZF3 in human MM1S cells assessed as IKZF3 degradation at 100 nM measured after 6 hrs in presence of HDAC6 inhibitor Next-A by Western blot analysis. The assay is classed as cell-based. The method, boiled down:
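MM1S cells seeded at 1 × 10^6 per well overnight. Pretreated 1 h with pomalidomide, Next-A, MLN 4924 or DMSO, then given 100 nM degrader or DMSO for 6 h. Lysed in RIPA with protease inhibitors, 10−40 μg protein run on SDS-PAGE and transferred to PVDF. Blots probed for IKZF1/IKZF3, detected by ECL and quantified by densitometry.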

In assay [12] the target is T2, Protein cereblon/Histone deacetylase 1 (Homo sapiens). Briefly: Protac activity at CRBN/HDAC1 in human MM1S cells assessed as HDAC1 degradation at 100 nM measured after 6 hrs in presence of proteasome inhibitor bortezomib by Western blot analysis. It is filed as cell-based.
Assay [13] has as its target T1, Protein cereblon/Protein deacetylase HDAC6. Kind of assay: Protac activity at CRBN/HDAC6 in human MM1S cells assessed as induction of alpha tubulin acetylation at 100 nM measured after 6 hrs in presence of proteasome inhibitor MG132 by Western blot analysis. The assay is classed as cell-based.
Target sequence in this assay (Q96SW2 whole entry, looked up): as the sequence (Q96SW2 whole entry, looked up) above
Target sequence in this assay (Q9UBN7 whole entry, looked up): as the sequence (Q9UBN7 whole entry, looked up) above
Assay [14] has the same target. Kind of assay: Protac activity at CRBN/HDAC6 in human MM1S cells assessed as induction of alpha tubulin acetylation at 100 nM measured after 6 hrs in presence of proteasome inhibitor bortezomib by Western blot analysis. The assay is classed as cell-based.
Target sequence in this assay (Q96SW2 whole entry, looked up): as the sequence (Q96SW2 whole entry, looked up) above
Target sequence in this assay (Q9UBN7 whole entry, looked up): as the sequence (Q9UBN7 whole entry, looked up) above
In assay [15] the test system is MM1.S. Kind of assay: Effect on HDAC6 mRNA expression in human MM1S cells at 100 nM measured after 6 hrs by SYBR green dye-based qRT-PCR analysis. It is filed as functional, cell-based. The method, boiled down:
(§2)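 After treatment, MM1S cells washed twice with cold PBS. Total RNA extracted and normalized, then reverse-transcribed. 10 ng cDNA amplified with SYBR Green: 50 °C 2 min, 95 °C 2 min, then 40 cycles of 95 °C 1 s / 60 °C 30 s, followed by a melt curve. Expression calculated by the 2−ΔΔCt method.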

For assay [16], the system named is MM1.S. Briefly: Effect on IKZF1 mRNA expression in human MM1S cells at 100 nM measured after 6 hrs by SYBR green dye-based qRT-PCR analysis. The assay is classed as functional, cell-based. The essentials:
as §2
A general note: Quantitative PCR measures a nucleic acid by following its amplification.

Assay [17] concerns MM1.S. Briefly: Antiproliferative activity against human MM1S cells assessed as reduction in cell viability measured after 72 hrs by resazurin dye based assay. The assay is classed as functional. The essentials: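 MM1S cells seeded at 1 × 10^4 per well, left overnight, then given compound or DMSO vehicle (added as 5× dosing medium) for 72 h at 37 °C, 5% CO2. Resazurin added (10× solution, 1 mg/mL), then incubated overnight at 37 °C. OD read at 570 and 600 nm. Viability is relative to vehicle, n = 3. Curves fitted as [inhibitor] vs response (three parameters); test range 0.3 nM–3 μM.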

For assay [18], the system named is MM1.S. Kind of assay: Induction of apoptosis in human MM1S cells assessed as cleavage of PARP measured after 48 hrs by Western blot analysis. The assay is classed as functional, cell-based.
Assay [19] deals with Histone deacetylase (Homo sapiens) (UniProt Q13547+O15379+Q9UBN7+Q92769+Q9UQL6+Q8WUI4+Q9BY41+Q96DB2+P56524+Q9UKV0+Q969S8). Conditions: at 100 nM.

T3 sequence (Q96SW2 whole entry, looked up): as the sequence (Q96SW2 whole entry, looked up) above
T3 sequence (Q9UKT9 whole entry, looked up): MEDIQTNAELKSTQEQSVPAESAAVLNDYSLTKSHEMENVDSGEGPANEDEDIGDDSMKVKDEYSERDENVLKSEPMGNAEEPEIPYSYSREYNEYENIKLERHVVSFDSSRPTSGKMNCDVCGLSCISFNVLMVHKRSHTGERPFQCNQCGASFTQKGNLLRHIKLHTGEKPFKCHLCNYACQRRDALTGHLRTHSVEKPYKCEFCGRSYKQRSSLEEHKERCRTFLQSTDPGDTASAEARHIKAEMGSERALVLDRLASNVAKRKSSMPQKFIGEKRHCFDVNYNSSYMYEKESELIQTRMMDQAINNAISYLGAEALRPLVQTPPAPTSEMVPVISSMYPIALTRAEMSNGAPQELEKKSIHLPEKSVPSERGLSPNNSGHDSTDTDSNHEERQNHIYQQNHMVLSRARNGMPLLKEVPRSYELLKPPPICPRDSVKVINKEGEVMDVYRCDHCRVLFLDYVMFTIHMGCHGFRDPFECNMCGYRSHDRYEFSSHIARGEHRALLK

Consider `CCCCN(Cc1ccc(C(=O)NO)cc1)C(=O)Nc1ccc(OCCCCCn2cc(CNc3cccc4c3C(=O)N(C3CCC(=O)NC3=O)C4=O)nn2)cc1` (stereo unspecified), for which, in [1], the DC50 turned out to be 1.64 nM. Also, the %max in assay [2] was found to be 86.3%. The Activity result (in [3]; in assay [6]; in the assay on MM1.S [18]) was “Dose-dependent effect” in each case. In addition, the outcome in assay [4], in [5], in assay [7], in assay [9], in [10] and in [12] was inactive. Further, the result in assay [13] and in assay [14] was inactive. The outcome (in [8]; in assay [11]; with MM1.S [15]; in the assay with MM1.S [16]) was Active. The IC50 against Histone deacetylase 1 and on Histone deacetylase 4 was 300 to 30000 nM each time. In the assay with MM1.S [17], the EC50 came out at 74.9 nM. Further, the inhibition result in assay [19] was “inactive”.
